Assay outcomes as filed in PubChem.
ADAM17 inh: ADAM17 inhibition, QFRET primary screen; recombinant ADAM17, EDANS/DABCYL FRET peptide cleavage; inhibition, % at 6.95 µM; hit rate 0.83% among 370,000; AID 720648;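 active = inhibition above the mean of compounds lying between control limits plus 3 SD, set per campaign, cut at about 8.5% in these data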;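 also: 0% = DMSO-only wells as the low control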
Target sequence (P78536 215-824 limits assumed): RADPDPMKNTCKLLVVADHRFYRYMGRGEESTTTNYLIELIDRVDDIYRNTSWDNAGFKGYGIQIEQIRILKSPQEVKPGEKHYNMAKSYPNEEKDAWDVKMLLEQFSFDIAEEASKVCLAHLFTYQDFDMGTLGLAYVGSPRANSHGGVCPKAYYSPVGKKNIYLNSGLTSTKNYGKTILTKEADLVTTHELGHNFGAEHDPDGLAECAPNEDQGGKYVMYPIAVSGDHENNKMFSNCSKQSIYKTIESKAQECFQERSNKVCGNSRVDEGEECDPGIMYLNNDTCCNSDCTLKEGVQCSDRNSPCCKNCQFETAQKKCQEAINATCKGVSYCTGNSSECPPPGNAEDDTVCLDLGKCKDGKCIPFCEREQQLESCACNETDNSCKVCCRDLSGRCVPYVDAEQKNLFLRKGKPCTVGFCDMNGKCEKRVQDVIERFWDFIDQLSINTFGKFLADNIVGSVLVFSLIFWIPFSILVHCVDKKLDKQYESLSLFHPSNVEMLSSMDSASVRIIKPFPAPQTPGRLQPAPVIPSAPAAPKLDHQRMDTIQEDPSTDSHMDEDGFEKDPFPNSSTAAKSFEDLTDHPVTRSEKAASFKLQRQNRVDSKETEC
ADAM10 inh: inhibitors of human ADAM10 | O14672 | recombinant ADAM10, EDANS/DABCYL FRET peptide cleavage, 3 h | inhibition, % at 7 µM | hit rate 0.62% among 370,000;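 active = inhibition above a per-campaign cutoff equal to the mean of compounds falling between control-based bounds plus 3 SD, cut at about 20% in these data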;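 also: 0% = DMSO wells while the 100% control is not disclosed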
PLC-gamma1 inh: PLC-gamma1 (human) inhibition, primary screen. purified PLC-gamma1, fluorogenic substrate, fluorescence. inhibition, % at 12.2 µM. hit rate 0.84% among 370,000; in the data active = inhibition above about 9.5%
PLC-beta3 inh: inhibitors of human phospholipase C beta3 | AID 720704 | Purified PLC-beta3, fluorogenic substrate, fluorescence | inhibition, % at 12.2 µM | Q01970 | hit rate 0.18% among 370,000;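 also: 0% = median of compound wells on plate and 100% = full blocker control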
Tn6 DDE FP: inhibitors of Tn6 peptide binding to human fibrin DD(E). inhibition, % at 8.3 µM. P02675. Fibrin DD(E) TRITC-Tn6 fluorescence polarization displacement. hit rate 0.21% among 370,000;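 active = inhibition above a per-campaign cutoff: mean of compounds within control limits plus 3 SD, cut at about 15% in these data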;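 also: 0% = median of all compound wells on the plate and 100% = blocking peptide control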
Tn7 DDE FP: disrupts Tn7 cyclic peptide binding to fibrin D-Dimer-E complex. hit rate 0.13% among 370,000. AID 720508. P02675. FP displacement of FITC-Tn7 peptide from fibrin DD(E); 0% = median of compound wells per plate. inhibition, % at 8.3 µM;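 active = inhibition above the mean of compounds falling within the control limits plus 3 SD of them, cut at about 14% in these data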;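 also: 0% = plate median of compound wells and 100% = 10 µM Aha-Tn7 peptide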
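assay system = human clot-derived fibrin DD(E) complex | quantity = Fibrin-DD(E) at 2 µM final | timing = 10 min preincubation, 3 h with tracer, room temperature | signal = fluorescence polarization | measure = percent inhibition | benchmarks = high control wells with 10 µM unlabelled Aha-Tn7 peptide (full inhibition) | replicates = singlicate testing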
PLCg1 ctr: PLC-gamma1 inhibition, counter-screen for PLC-beta3 hits | hit rate 3.1% among 3,300 | inhibition, % at 12.3 µM | purified PLC-gamma1, fluorogenic substrate, fluorescence | AID 743258 | shares compounds with PLC-gamma1 inh; in the data active = inhibition above about 9.5%
PLCb3 confirm: confirmation of human PLC-beta3 inhibitors. shares compounds with PLC-gamma1 inh. purified PLC-beta3, fluorogenic substrate fluorescence. inhibition, % at 12.3 µM. hit rate 1% among 3,300
Starred values were filed as active, the others as inactive; i = inactive; · = no result given; ! = not confirmed by another sample. Shown are actives, neighbours in structure and some others; about 2.3% of the full set was active somewhere. Rule as the data show it, unless noted: active = inhibition above about 11%; inactive = the rest.

SMILES	ADAM17 inh	ADAM10 inh	PLC-gamma1 inh	PLC-beta3 inh	Tn6 DDE FP	Tn7 DDE FP	PLCg1 ctr	PLCb3 confirm
CS(=O)(=O)N1CCN(c2ccccc2NC(=O)c2ccc([N+](=O)[O-])o2)CC1	3	5	9.9*	2	1	-3	3	1
CNC(=O)C(=O)Nc1ccc(C)cc1C	-4	-1	1	0	1	-3	·	·
O=C(Nc1nc(-c2ccc(F)cc2)cs1)C1CCCO1 (centres undefined)	2	5	12*	3	-2	-6	-3	-2
COc1ccc(CN(C)S(=O)(=O)c2ccc3c(c2)OCCO3)cc1	5	14	12*	-2	-8	-5	-4	-5
COc1ccc(N2CC(C(=O)Nc3cccc(C)n3)CC2=O)cc1 (centres undefined)	-1	6	10*	1	2	-2	-5	-2
CC(=O)C1(O)CCC2C3CCC4CC(O)CCC4(C)C3C(=O)CC21C (centres undefined)	-4	-3	2	2	-10	-3	·	·
CC(C)(C)c1ccc(C(=O)Nc2cc(Cl)c(F)cc2C(=O)O)cc1	0	-1	-1	-7	-7	-7	·	·
S=C(NCc1ccc(Cl)cc1)OC1CCC12CCC(c1ccccc1)CC2 (centres undefined)	-2	-12	0	1	4	8	·	·
CC(Oc1ccccc1)c1ccnn1S(C)(=O)=O (centres undefined)	5	7	6	0	0	-5	·	·
CCc1ccc(NC(=O)C(C)OC(=O)c2cc(=O)[nH]c3ccc(S(=O)(=O)Nc4ccc(F)cc4)cc23)cc1 (centres undefined)	-2	-9	-5	0	-1	8	·	·
NC(N)=N/N=C(\N=Nc1ccccc1)c1ccc(Cl)cc1	8	4	10*	10	11	-9	4	1
CC1=CC2=NC(=O)/C(=C\c3ccc(OC(=O)c4ccco4)cc3)C(=N)N2O1	-4	-10	9	12*	1	-1	-2	0
COc1cccc(C2(O)CCN(C(=O)C3CCC3)CC2)c1	8	9	12*	6	-3	-3	-1	7
CCOc1ncnc2c1sc1nc3c(cc12)COC(C)(C)C3	4	9	10*	2	-4	-5	-4	-1
Cn1cc(-c2ccccc2C(N)=O)c(=O)c2ccccc21	-22	-49	-17	-25	-2	3	·	·
CCOC(=O)c1cnn(-c2nc(C)cc(C)n2)c1N	4	2	10*	5	1	-17	-2	-1
Cc1cccc(CN2CCSc3sccc3C2=O)c1	8	5	13*	-2	0	-4	-5	-6
N/C(=N\NS(=O)(=O)c1ccc(Cl)cc1)c1ccccn1	4	6	10*	3	5	-12	-3	-3
Cc1cc(C)cc(N(CC(=O)NC2CCC(C)CC2)S(=O)(=O)c2ccccc2)c1 (centres undefined)	1	-10	-1	-4	0	-3	·	·
CC1(C)Cc2c(sc(/N=C/N3CCCC3)c2C#N)C(C)(C)N1	3	2	19*	13*	2	-2	-4	0
C=CCOC(=O)C1=C(C)N=C2SCCC(=O)N2C1c1ccc(OC(=O)c2ccco2)cc1 (centres undefined)	0	-6	-15	-13	-10	-5	·	·
Cc1cc(-c2nnc(SCC(=O)Nc3ccccc3F)n2N)n[nH]1	2	-8	0	-7	-5	4	·	·
O=C(CSc1ccc2nnc(CCNC(=O)c3ccc(F)cc3)n2n1)NCc1ccco1	-4	2	14*	-5	-1	3	-3	-1
CC(C)c1ccccc1NC(=O)Nc1ccc2c(c1)OCO2	2	-2	12*	3	-3	-5	9.7*	2
Cc1nc(-c2ccncc2)nc(NCCNc2ncccc2C(F)(F)F)c1Cl	6	12	12*	6	1	-3	-5	-3
SMILES	ADAM17 inh	ADAM10 inh	PLC-gamma1 inh	PLC-beta3 inh	Tn6 DDE FP	Tn7 DDE FP	PLCg1 ctr	PLCb3 confirm
Cc1ccc(-c2cc(C(=O)NN=Cc3c4ccccc4cc4ccccc34)[nH]n2)cc1C	-4	-10	-8	-9	-5	3	·	·
CC(=O)NC(Cc1ccc2c(c1)OCO2)C(=O)N1CCCN(C(C)=O)CC1 (centres undefined)	-2	-7	5	0	-1	3	·	·
CC1(C)Cc2nc(Cl)c(C(N)=O)cc2CO1	0	5	10*	-1	1	-6	-3	1
CC(Sc1ccc2c(c1)OCCO2)C(=O)Nc1ccc(N2CCOCC2)cc1 (centres undefined)	1	4	13*	-3	-7	6	-5	-1
Cc1ccc2c(c1)C(CS(=O)(=O)NC1CCCC1)NC2 (centres undefined)	0	-2	-9	-10	2	-8	·	·
CN(CCC1CCOCC1)C(=O)C1CCC(=O)N(CCc2ccccc2)C1 (centres undefined)	0	-8	9.7*	1	-2	-2	0	-51
CCn1c(C)c2c([n+]1CC)CC(C)(C)CC2=O	3	-4	1	76*	-1	-11	-4	-1
O=C(c1ccoc1)N1CCN(c2cc(-c3ccco3)nc3cc(-c4ccco4)nn23)CC1	-365	i	i	i	1	5	·	·
Cc1ccc(CNC(=O)CN(c2cccc([N+](=O)[O-])c2)S(C)(=O)=O)cc1	5	11	11*	3	-4	-1	-2	-3
Cc1cccc(-c2noc(-c3ccccc3C(=O)NCC3CCCO3)n2)c1 (centres undefined)	1	2	1	1	0	4	·	·
CN=C1SC(CC(=O)NCCc2ccc(OC)c(OC)c2)C(=O)N1C (centres undefined)	6	-2	11*!	13*!	2	-6	9.5*	6
Cc1ccc(NC(=S)NNC(=O)CSc2nnc(-c3ccc(C)cc3)n2C2CCCCC2)cc1	3	8	0	2	6	-6	·	·
O=C(NCc1ccccc1Cl)c1ccc(CS(=O)Cc2ccc(Cl)cc2)o1 (centres undefined)	2	3	9.5*	-5	3	-2	2	7
COc1ccccc1NC(=S)NCCC(c1ccccc1)c1ccccc1	4	7	3	2	0	-2	·	·
CC(C)NC(=O)C1(C)CCN1C/C=C/c1ccccc1 (centres undefined)	5	4	12*	7	0	-4	-8	-6
